Reference: ChEMBL document CHEMBL4732237, “Discovery of 4-alkoxy-2-aryl-6,7-dimethoxyquinolines as a new class of topoisomerase I inhibitors endowed with potent in vitro anticancer activity” (2021)

How the values were obtained:
Assay type in all cases: functional
Settings in all cases: read-out: GI
[1] = test system: MDA-MB-468; assay: Growth inhibition of human MDA-MB-468 cells at 10 uM incubated for 48 hrs by sulforhodamine B assay relative to control
Method in brief: (§1)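 NCI-60 single-dose screen. Cells were grown in RPMI 1640 with 5% FBS and 2 mM L-glutamine and plated 24 h before drug addition. Compound was added at one concentration in DMSO-derived medium and incubated for 48 h at 37 °C in 5% CO2. Read-out was SRB protein stain at 515 nm. Result is percent growth versus the no-drug control and the time-zero cell count; values below 0 indicate lethality.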

[2] = test system: M14; assay: Growth inhibition of human M14 cells at 10 uM incubated for 48 hrs by sulforhodamine B assay relative to control; method in brief: as §1
[3] = test system: SN12C; assay: Growth inhibition of human SN12C cells at 10 uM incubated for 48 hrs by sulforhodamine B assay relative to control
Method in brief: (§2)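 NCI one-dose screen. Cells grown in RPMI 1640 with 5% FBS and 2 mM L-glutamine, plated and incubated 24 h at 37 °C, 5% CO2. DMSO-dissolved drug added, then 48 h further incubation. Adherent cells fixed with cold TCA, suspension cells fixed after settling. Stained with 0.4% SRB, absorbance read at 515 nm. Reported as percent growth relative to no-drug control and time-zero cell number.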

[4] = test system: UACC-257; assay: Growth inhibition of human UACC-257 cells at 10 uM incubated for 48 hrs by sulforhodamine B assay relative to control
Method in brief: (§3)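 NCI one-dose screen across a 59-line panel. Cells were grown in RPMI 1640 with 5% FBS and 2 mM L-glutamine, plated and pre-incubated 24 h, then exposed to drug for 48 h at 37 °C, 5% CO2. Adherent cells were fixed with cold TCA (10% final), stained with 0.4% SRB in 1% acetic acid and read at 515 nm. Result is percent growth relative to no-drug control and time-zero cell count.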

[5] = test system: OVCAR-3; assay: Growth inhibition of human OVCAR-3 cells at 10 uM incubated for 48 hrs by sulforhodamine B assay relative to control; method in brief: as §2
[6] = test system: EKVX; assay: Growth inhibition of human EKVX cells at 10 uM incubated for 48 hrs by sulforhodamine B assay relative to control; method in brief: as §1
[7] = test system: NCI-H23; assay: Growth inhibition of human NCI-H23 cells at 10 uM incubated for 48 hrs by sulforhodamine B assay relative to control; method in brief: as §2
[8] = test system: SK-MEL-5; assay: Growth inhibition of human SK-MEL-5 cells at 10 uM incubated for 48 hrs by sulforhodamine B assay relative to control; method in brief: as §2
[9] = test system: SF-539; assay: Growth inhibition of human SF-539 cells at 10 uM incubated for 48 hrs by sulforhodamine B assay relative to control; method in brief: as §2
[10] = test system: SNB-75; assay: Growth inhibition of human SNB-75 cells at 10 uM incubated for 48 hrs by sulforhodamine B assay relative to control; method in brief: as §2
[11] = test system: SK-MEL-2; assay: Growth inhibition of human SK-MEL-2 cells at 10 uM incubated for 48 hrs by sulforhodamine B assay relative to control; method in brief: as §2
[12] = test system: HL-60(TB); assay: Growth inhibition of human HL-60(TB) cells at 10 uM incubated for 48 hrs by sulforhodamine B assay relative to control
Method in brief: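 NCI-60 one-dose screen: same culture, 48 h drug exposure and SRB read-out. Reported as percent growth relative to no-drug control and to time-zero cell number; 0–100 means growth inhibition, below 0 means lethality.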

[13] = test system: MDA-MB-435; assay: Growth inhibition of human MDA-MB-435 cells at 10 uM incubated for 48 hrs by sulforhodamine B assay relative to control; method in brief: as §1
[14] = test system: HOP-62; assay: Growth inhibition of human HOP-62 cells at 10 uM incubated for 48 hrs by sulforhodamine B assay relative to control; method in brief: as §1
[15] = test system: T47D; assay: Growth inhibition of human T47D cells at 10 uM incubated for 48 hrs by sulforhodamine B assay relative to control; method in brief: as §3
[16] = test system: SK-MEL-28; assay: Growth inhibition of human SK-MEL-28 cells at 10 uM incubated for 48 hrs by sulforhodamine B assay relative to control; method in brief: as §2
[17] = test system: HOP-92; assay: Growth inhibition of human HOP-92 cells at 10 uM incubated for 48 hrs by sulforhodamine B assay relative to control; method in brief: as §1
[18] = test system: A498; assay: Growth inhibition of human A498 cells at 10 uM incubated for 48 hrs by sulforhodamine B assay relative to control; method in brief: as §3
[19] = test system: COLO 205; assay: Growth inhibition of human COLO 205 cells at 10 uM incubated for 48 hrs by sulforhodamine B assay relative to control; method in brief: as §1
[20] = test system: LOX IMVI; assay: Growth inhibition of human LOX IMVI cells at 10 uM incubated for 48 hrs by sulforhodamine B assay relative to control; method in brief: as §1
[21] = test system: PC-3; assay: Growth inhibition of human PC-3 cells at 10 uM incubated for 48 hrs by sulforhodamine B assay relative to control; method in brief: as §2
[22] = test system: NCI-H322M; assay: Growth inhibition of human NCI-H322M cells at 10 uM incubated for 48 hrs by sulforhodamine B assay relative to control; method in brief: as §2
[23] = test system: SW-620; assay: Growth inhibition of human SW-620 cells at 10 uM incubated for 48 hrs by sulforhodamine B assay relative to control; method in brief: as §3
[24] = test system: MOLT-4; assay: Growth inhibition of human MOLT-4 cells at 10 uM incubated for 48 hrs by sulforhodamine B assay relative to control; method in brief: as §2
[25] = test system: MDA-MB-231; assay: Growth inhibition of human MDA-MB-231 cells at 10 uM incubated for 48 hrs by sulforhodamine B assay relative to control; method in brief: as §1
[26] = test system: MCF7; assay: Growth inhibition of human MCF7 cells at 10 uM incubated for 48 hrs by sulforhodamine B assay relative to control; method in brief: as §1
[27] = test system: NCI-H522; assay: Growth inhibition of human NCI-H522 cells at 10 uM incubated for 48 hrs by sulforhodamine B assay relative to control; method in brief: as §2
[28] = test system: SF-268; assay: Growth inhibition of human SF-268 cells at 10 uM incubated for 48 hrs by sulforhodamine B assay relative to control; method in brief: as §2
[29] = test system: KM12; assay: Growth inhibition of human KM12 cells at 10 uM incubated for 48 hrs by sulforhodamine B assay relative to control; method in brief: as §1
[30] = test system: SK-OV-3; assay: Growth inhibition of human SK-OV-3 cells at 10 uM incubated for 48 hrs by sulforhodamine B assay relative to control; method in brief: as §2
[31] = test system: OVCAR-8; assay: Growth inhibition of human OVCAR-8 cells at 10 uM incubated for 48 hrs by sulforhodamine B assay relative to control; method in brief: as §2
[32] = test system: NCI-H226; assay: Growth inhibition of human NCI-H226 cells at 10 uM incubated for 48 hrs by sulforhodamine B assay relative to control; method in brief: as §2
[33] = test system: Hs-578T; assay: Growth inhibition of human HS-578T cells at 10 uM incubated for 48 hrs by sulforhodamine B assay relative to control; method in brief: as §1
[34] = test system: OVCAR-5; assay: Growth inhibition of human OVCAR-5 cells at 10 uM incubated for 48 hrs by sulforhodamine B assay relative to control; method in brief: as §2
[35] = test system: SF-295; assay: Growth inhibition of human SF-295 cells at 10 uM incubated for 48 hrs by sulforhodamine B assay relative to control; method in brief: as §2
[36] = test system: UACC-62; assay: Growth inhibition of human UACC-62 cells at 10 uM incubated for 48 hrs by sulforhodamine B assay relative to control; method in brief: as §3

| Structure (SMILES) | inhibition of growth at 10 µM [1] | inhibition of growth at 10 µM [2] | inhibition of growth at 10 µM [3] | inhibition of growth at 10 µM [4] | inhibition of growth at 10 µM [5] | inhibition of growth at 10 µM [6] | inhibition of growth at 10 µM [7] | inhibition of growth at 10 µM [8] | inhibition of growth at 10 µM [9] | inhibition of growth at 10 µM [10] | inhibition of growth at 10 µM [11] | inhibition of growth at 10 µM [12] | inhibition of growth at 10 µM [13] | inhibition of growth at 10 µM [14] | inhibition of growth at 10 µM [15] | inhibition of growth at 10 µM [16] | inhibition of growth at 10 µM [17] | inhibition of growth at 10 µM [18] | inhibition of growth at 10 µM [19] | inhibition of growth at 10 µM [20] | also measured |
| --- | --- | --- | --- | --- | --- | --- | --- | --- | --- | --- | --- | --- | --- | --- | --- | --- | --- | --- | --- | --- | --- |
| COc1cc2nc(-c3ccc(Cl)cc3)cc(OCCN3CCCC3)c2cc1OC | 3% | 3% | 3% | 3% | 3% | 3% | 3% | 3% | 3% | 3% | 3% | 3% | 3% | 3% | 3% | 3% | 3% | 3% | 3% | 3% | inhibition of growth at 10 µM [21]: 3%; inhibition of growth at 10 µM [22]: 3%; inhibition of growth at 10 µM [23]: 3%; inhibition of growth at 10 µM [24]: 3%; inhibition of growth at 10 µM [25]: 3%; inhibition of growth at 10 µM [26]: 3%; inhibition of growth at 10 µM [27]: 3%; inhibition of growth at 10 µM [28]: 3%; inhibition of growth at 10 µM [29]: 3%; inhibition of growth at 10 µM [30]: 3%; inhibition of growth at 10 µM [31]: 3%; inhibition of growth at 10 µM [32]: 3%; inhibition of growth at 10 µM [33]: 3%; inhibition of growth at 10 µM [34]: 3%; inhibition of growth at 10 µM [35]: 3%; inhibition of growth at 10 µM [36]: 3% |
| COc1cc2nc(-c3ccc(C(F)(F)F)cc3)cc(OCCN3CCCCC3)c2cc1OC | 13% | 13% | 13% | 13% | 13% | 13% | 13% | 13% | 13% | 13% | 13% | 13% | 13% | 13% | 13% | 13% | 13% | 13% | 13% | 13% | inhibition of growth at 10 µM [21]: 13%; inhibition of growth at 10 µM [22]: 13%; inhibition of growth at 10 µM [23]: 13%; inhibition of growth at 10 µM [24]: 13%; inhibition of growth at 10 µM [25]: 13%; inhibition of growth at 10 µM [26]: 13%; inhibition of growth at 10 µM [27]: 13%; inhibition of growth at 10 µM [28]: 13%; inhibition of growth at 10 µM [29]: 13%; inhibition of growth at 10 µM [30]: 13%; inhibition of growth at 10 µM [31]: 13%; inhibition of growth at 10 µM [32]: 13%; inhibition of growth at 10 µM [33]: 13%; inhibition of growth at 10 µM [34]: 13%; inhibition of growth at 10 µM [35]: 13%; inhibition of growth at 10 µM [36]: 13% |
| COc1cc2nc(-c3ccc(C(F)(F)F)cc3)cc(OCCN3CCCC3)c2cc1OC | 13% | 13% | 13% | 13% | 13% | 13% | 13% | 13% | 13% | 13% | 13% | 13% | 13% | 13% | 13% | 13% | 13% | 13% | 13% | 13% | inhibition of growth at 10 µM [21]: 13%; inhibition of growth at 10 µM [22]: 13%; inhibition of growth at 10 µM [23]: 13%; inhibition of growth at 10 µM [24]: 13%; inhibition of growth at 10 µM [25]: 13%; inhibition of growth at 10 µM [26]: 13%; inhibition of growth at 10 µM [27]: 13%; inhibition of growth at 10 µM [28]: 13%; inhibition of growth at 10 µM [29]: 13%; inhibition of growth at 10 µM [30]: 13%; inhibition of growth at 10 µM [31]: 13%; inhibition of growth at 10 µM [32]: 13%; inhibition of growth at 10 µM [33]: 13%; inhibition of growth at 10 µM [34]: 13%; inhibition of growth at 10 µM [35]: 13%; inhibition of growth at 10 µM [36]: 13% |
